# ROMK primary: modulates human ROMK potassium channel activity; P48048; Tet-inducible ROMK, thallium flux fluorescence; actives lie on both sides; B-score at 10 µM; 130,000 compounds, 2% hits;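 active = signal ratio slope over the read window, or its plate-corrected B-score, at least 3 SD from the plate mean, either direction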;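 also: B-score of the F/F0 ratio slope over 7 to 12 s after thallium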
# Target sequence (P48048 whole entry, looked up): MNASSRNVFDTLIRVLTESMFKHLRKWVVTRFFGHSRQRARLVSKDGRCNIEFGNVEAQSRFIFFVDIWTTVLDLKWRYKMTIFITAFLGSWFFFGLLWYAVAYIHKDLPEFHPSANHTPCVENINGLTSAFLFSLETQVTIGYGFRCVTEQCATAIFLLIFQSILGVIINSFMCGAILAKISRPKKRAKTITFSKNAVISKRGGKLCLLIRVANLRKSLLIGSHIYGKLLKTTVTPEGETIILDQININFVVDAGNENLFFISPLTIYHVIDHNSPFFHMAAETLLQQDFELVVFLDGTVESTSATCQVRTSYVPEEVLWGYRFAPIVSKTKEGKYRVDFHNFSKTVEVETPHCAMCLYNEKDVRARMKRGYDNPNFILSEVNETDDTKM
# DTT redox prof: compounds producing H2O2 with reducing agent – biochemical, NIH compound library profiling, artefact control for MLSCN library redox annotation, primary screen. DTT-dependent redox cycling H2O2, phenol red/HRP absorbance; 100% = 100 µM peroxide control, 0% = buffer. activation, % at 10 µM. AID 878. 200,000 compounds, 0.03% hits;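 active = activation of at least 50% relative to the plate's high and low controls in the primary single-dose screen; inactive = activation below 50%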;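 also: compound incubated with DTT at 0.8 mM final as the reducing agent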
# Cl transport mod: modulates chloride dependent transport by human KCC2; Q9H2X9; KCC2 cells, thallium flux FluoZin-2 fluorescence; B-score of Tl+ flux slope (higher = more flux/activation; lower = inhibition) at 10 µM; 190,000 compounds, 2.2% hits;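 active = thallium flux slope and its plate-corrected score both differing from the plate sample mean at a set confidence after two filtering rounds, in either direction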;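 also: slope of fluorescence scaled to starting intensity during 10 to 20 s after thallium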
# MT stabilizer: stabilizes microtubules in HeLa cells | % tubulin-high responders, % at 10 µM | 200,000 compounds, 0.83% hits | AID 2205 | HeLa tubulin immunostaining HCS, 24 h; share of cells brighter than vehicle mean+2SD;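 active = plate Z-score above 3 for both tubulin-high and condensed-nucleus cell shares, with cell loss under 80%, at 10 µM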;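 also: anti alpha tubulin signal scored within the nucleus-defined area of each cell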
# bCat nuc transl: alters nuclear translocation of beta-catenin in HeLa cells. 190,000 compounds, 0.3% hits. AID 1665. nuclear translocation activity, % at 5 µM. immunofluorescence imaging;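 active = nuclear translocation activity above 50% at 5 µM, with a well cell count of 50 or more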;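 also: per-cell ratio of nuclear to cytoplasmic median beta-catenin stain intensity; plate controls were DMSO negative control for no effect and GSK-3 inhibitor IX positive control for full effect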
#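 System: HeLa cells, endogenous beta-catenin; compound dosing: 5 µM primary single dose, 0.1% DMSO, 0.02–20 µM confirmation series; incubation: 24 h compound exposure at 37°C, 5% CO2; signal: beta-catenin immunofluorescence imaging with DAPI; evaluation: % activation, nuclear-to-cytoplasmic median beta-catenin signal ratio per cell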
# * = called active by the depositor; i = inactive; . = no result given. Shown are actives, neighbours in structure and some others; about 3.7% of the full set was active somewhere.
SMILES,ROMK primary,DTT redox prof,Cl transport mod,MT stabilizer,bCat nuc transl
CC(/C=N/n1c(-c2ccco2)n[nH]c1=S)=C\c1ccccc1,.,0,13*,3,5
CCOCCCNCc1ccc(OC)c(OC)c1,.,0,0.52,2,-1
Cc1cn(-c2ccccc2)c(C)c1/C=N\Nc1nc(N2CCOCC2)nc(N2CCOCC2)n1,.,0,.,1,0
Nc1nc(-c2ccc(Cl)cc2)nc(-c2ccc(Cl)cc2)n1,.,.,0.91,.,-1
COC(=O)c1cc(NC(=O)c2ccccc2)c(=O)oc1/C=C/Nc1ccc(Oc2ccccc2)cc1,-4.5*,-1,i,3,0
CCN1CCN(c2cc(C)c3cc(NC(=O)c4ccc(Br)o4)ccc3n2)CC1,0.84,0,.,25*,2
CC1(C)CC(=O)C2=C(C1)Nc1ccccc1S2,.,.,0.53,.,1
CCc1ccc(C(C(=O)NC2CCCCC2)N(C(=O)CNC(=O)c2ccco2)c2cccnc2)cc1 (configuration not stated),-0.14,0,0.82,3,.
CCOCc1c(C(=O)NC2=Nc3ccccc3NC(CC)=C2C(=O)OCC)oc2ccccc12,-1.5,-2,-0.89,20*,-1
O=C(Cc1ccc(Cl)cc1)Nc1ccc(-c2cc3ccccc3oc2=O)c(Cl)c1,0.74,0,-0.011,8,102*
O=C(NCc1n[nH]c(=S)n1-c1ccc(Cl)c(Cl)c1)c1ccc(S(=O)(=O)N2CCOCC2)cc1,0.94,-1,0.11,2,4
O=C(C1=C[C@@H](c2coc3ccccc3c2=O)C[C@@H](OCc2ccc(CO)cc2)O1)N1CCN(Cc2ccccc2)CC1,.,0,-3.3*,2,0
O=C(/C=C(/c1ccc(Cl)cc1)n1cncn1)c1ccccc1,-0.4,0,0.74,4,7
Cc1cccc(N=C2NC(=O)/C(=C/c3cccn3C)S2)c1,.,.,-0.26,.,-3
COc1cccc(C(=O)N/N=C/c2cn[nH]c2-c2ccc(OC)cc2OC)c1,.,-4,-0.63,2,.
COc1ccc(O)c(C(=O)CC(=O)c2ccccc2)c1,.,-1,22*,26,4
O=C(NC(=S)Nc1ccccc1N1CCCC1)c1ccccc1[N+](=O)[O-],.,0,16*,9,1
COC(=O)c1ccccc1NC(=O)CN(c1ccc(OC)cc1)S(C)(=O)=O,0.11,-1,-1.5,29*,2
COC(=O)CSc1cc(C(=O)c2nccn2C)c2ccccc2n1,.,2,0.072,1,-4
COc1ccc(S(=O)(=O)Nc2cc(C)ccc2OC)cc1C,.,-1,0.26,5,.
COc1cc(C(=O)NNC(=O)c2cc(C)[nH]n2)cc(OC)c1OC,1.4,0,0.06,4,1
O=C(Nc1ccccc1F)c1ccc(COc2ccc(Cl)cc2Cl)o1,.,3,0.38,2,0
Cc1cc2nnc(SCC(=O)NCc3cccs3)n2c2ccccc12,3.1,0,-0.75,42*,45
O=C(C1CCCCN1S(=O)(=O)c1ccccc1[N+](=O)[O-])N1CCCCC1 (configuration not stated),-0.28,-1,-0.024,3,0
CCOCCCNC(=O)/C(C#N)=C/c1cc(C)c(O)c(C)c1,1.5,0,-0.49,3,-2
SMILES,ROMK primary,DTT redox prof,Cl transport mod,MT stabilizer,bCat nuc transl
Cc1cccc(N(C)C(=O)C2CCCN2S(=O)(=O)c2cccc3nsnc23)c1 (configuration not stated),0.28,.,0.064,.,1
O=C(/C(=N\Nc1ccccc1)Sc1nnnn1-c1ccccc1)c1ccccc1,1.3,0,0.65,3,0
COc1cc2ncc(C(=O)c3ccccc3)c(N3CCN(Cc4ccccc4)CC3)c2cc1OC,.,.,-0.47,.,1
COc1ccc(S(=O)(=O)Cc2ccc(C(=O)N3CCN(c4cccc(C)c4)C(C)C3)o2)cc1 (configuration not stated),.,-1,.,24*,.
Nc1nc(-c2ccccc2)cc(N2CCCCC2)n1,.,3,1.1,14*,56*
O=C(NNc1ccccc1Br)C(=O)n1ccc2ccccc21,-0.33,-1,12*,4,2
CCCCn1c(N)c(C(=S)NC(=O)CC(C)(C)C)c(=O)n(C)c1=O,.,0,28*,2,0
